Source: ChEMBL document CHEMBL4732181, “Pyrazolo[3,4-d]pyrimidine-based dual EGFR T790M/HER2 inhibitors: Design, synthesis, structure-activity relationship and biological activity as potential antitumor and anticonvulsant agents” (Eur J Med Chem, 2021)
The source made the active and inactive calls. The calls are words filed in the database; no cut-off is given here.

What was measured:
WI-38 = experiment: Cytotoxicity against human WI-38 cells assessed as reduction in cell viability after 48 hrs by MTT assay; assay type: cell-based; settings: WI-38, 48 h
Outline: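 Cells from ATCC grown in DMEM with 10% FBS, insulin and 1% penicillin-streptomycin. Plated at 1.2-1.8 × 10,000 cells/well for 24 h, then exposed to compounds in DMSO vehicle for 48 h. MTT 0.5 mg/ml added for 2 h; absorbance read at 570 nm. Experiments run in triplicate.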

MCF7 [1] = experiment: Induction of cell cycle arrest in human MCF7 cells assessed as cell accumulation at pre-G1 phase at IC50 concentration after 24 hrs by propidium iodide staining based flow cytometric analysis (reference value: 1.49%); assay type: functional
MCF7 [2] = experiment: Induction of cell cycle arrest in human MCF7 cells assessed as cell accumulation at G1 phase at IC50 concentration after 24 hrs by propidium iodide staining based flow cytometric analysis (reference value: 53.77%); assay type: functional
MCF7 [3] = experiment: Induction of cell cycle arrest in human MCF7 cells assessed as cell accumulation at S phase at IC50 concentration after 24 hrs by propidium iodide staining based flow cytometric analysis (reference value: 42.34%); assay type: functional
MCF7 [4] = experiment: Induction of cell cycle arrest in human MCF7 cells assessed as cell accumulation at G2/M phase at IC50 concentration after 24 hrs by propidium iodide staining based flow cytometric analysis (reference value: 3.89%); assay type: functional
MCF7 [5] = experiment: Induction of cell cycle arrest in human MCF7 cells assessed as cell increase in accumulation at G2/M phase at IC50 concentration after 24 hrs by propidium iodide staining based flow cytometric analysis; assay type: functional
MCF7 [6] = experiment: Induction of apoptosis in human MCF7 cells assessed as increase in early apoptotic cells at IC50 concentration after 24 hrs by annexin-V-FITC/PI staining based flow cytometric analysis; assay type: functional
MCF7 [7] = experiment: Induction of apoptosis in human MCF7 cells assessed as increase in late apoptotic cells at IC50 concentration after 24 hrs by annexin-V-FITC/PI staining based flow cytometric analysis; assay type: functional
MCF7 [8] = experiment: Induction of apoptosis in human MCF7 cells assessed as increase in caspace-3 protein expression at IC50 concentration after 24 hrs by ELISA; assay type: functional
Outline: (§1)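 Cells treated at IC50 for 24 h and lysed in cell extraction buffer. Lysate diluted in standard diluent buffer and human caspase-3, -7, -9, Bax and Bcl-2 quantified by immunoassay kit (pg/mL). Fold change calculated against untreated control cells.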

MCF7 [9] = experiment: Induction of apoptosis in human MCF7 cells assessed as increase in caspace-7 protein expression at IC50 concentration after 24 hrs by ELISA; assay type: functional; outline: as §1
MCF7 [10] = experiment: Induction of apoptosis in human MCF7 cells assessed as increase in caspace-9 protein expression at IC50 concentration after 24 hrs by ELISA; assay type: functional; outline: as §1
MCF7 [11] = experiment: Induction of apoptosis in human MCF7 cells assessed as increase in Bax protein expression at IC50 concentration after 24 hrs by ELISA; assay type: functional; outline: as §1
MCF7 [12] = experiment: Induction of apoptosis in human MCF7 cells assessed as decrease in Bcl-2 protein expression at IC50 concentration after 24 hrs by ELISA; assay type: functional; outline: as §1
MCF7 [13] = experiment: Induction of apoptosis in human MCF7 cells assessed as increase in Bax/Bcl-2 ratio at IC50 concentration after 24 hrs by ELISA; assay type: functional, cell-based; outline: as §1
[14] = biological target: T1, Receptor tyrosine-protein kinase erbB-2 (Homo sapiens, UniProt P04626); experiment: Inhibition of HER2 (unknown origin) at 10 uM relative to control
Outline: (§2)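 Cell-free immunoassay kit measuring EGFR T790M/HER2 kinase inhibition. Percent inhibition screened at 10 µM. IC50 obtained from four concentrations (0.01-10 µM) by fitting E(%) = Emax/(1+[I]/ID50) to a dose-response curve. Mean of two independent replicates.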

[15] = biological target: Epidermal growth factor receptor (Homo sapiens, UniProt P00533, T790M); experiment: Inhibition of EGFR T790M mutant (unknown origin)
[16] = biological target: T1, Receptor tyrosine-protein kinase erbB-2; experiment: Inhibition of HER2 (unknown origin); outline: as §2
Mus musculus [17] = experiment: Anticonvulsant activity against mouse model of LiCa/pilocarpine-induced status epilepticus assessed as mean power frequency at 20 mg/kg, po for 10 days by EEG method relative to control; assay type: functional; settings: time 10 day
Outline: (§3)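 Male mice (20-30 g), five per group, dosed orally once daily for 10 days. Status epilepticus was then induced with LiCa (3 mEq/kg i.p.), atropine sulfate (1 mg/kg i.p.) 30 min before pilocarpine, and pilocarpine HCl (300 mg/kg i.p.) 2 h after LiCa. Normal controls received oral distilled water. Comparators were untreated SE, phenytoin and lamotrigine. One-way ANOVA with Tukey post-hoc; mean ± SD.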

Mus musculus [18] = experiment: Anticonvulsant activity against mouse model of LiCa/pilocarpine-induced status epilepticus assessed as spectral edge frequency at 20 mg/kg, po for 10 days by EEG method relative to control; assay type: functional; settings: time 10 day; outline: as §3
Mus musculus [19] = experiment: Anticonvulsant activity against mouse model of LiCa/pilocarpine-induced status epilepticus assessed as total power at 20 mg/kg, po for 10 days by EEG method relative to control; assay type: functional; settings: time 10 day; outline: as §3
Mus musculus [20] = experiment: Anticonvulsant activity against mouse model of LiCa/pilocarpine-induced status epilepticus assessed as amplitude at 20 mg/kg, po for 10 days by EEG method relative to control; assay type: functional; settings: time 10 day; outline: as §3
Mus musculus [21] = experiment: Anticonvulsant activity against mouse model of LiCa/pilocarpine-induced status epilepticus assessed as amplitude density at 20 mg/kg, po for 10 days by EEG method relative to control; assay type: functional; settings: time 10 day; outline: as §3
Mus musculus [22] = experiment: Anticonvulsant activity against mouse model of LiCa/pilocarpine-induced status epilepticus assessed as power pV2 at 20 mg/kg, po for 10 days by EEG method relative to control; assay type: functional; settings: time 10 day; outline: as §3
Mus musculus [23] = experiment: Anticonvulsant activity against mouse model of LiCa/pilocarpine-induced status epilepticus assessed as total power density at 20 mg/kg, po for 10 days by EEG method relative to control; assay type: functional; settings: time 10 day; outline: as §3
Mus musculus [24] = experiment: Anticonvulsant activity against mouse model of LiCa/pilocarpine-induced status epilepticus assessed as delta at 20 mg/kg, po for 10 days by EEG method relative to control; assay type: functional; settings: time 10 day; outline: as §3
Mus musculus [25] = experiment: Anticonvulsant activity against mouse model of LiCa/pilocarpine-induced status epilepticus assessed as theta at 20 mg/kg, po for 10 days by EEG method relative to control; assay type: functional; settings: time 10 day; outline: as §3
Mus musculus [26] = experiment: Anticonvulsant activity against mouse model of LiCa/pilocarpine-induced status epilepticus assessed as alpha at 20 mg/kg, po for 10 days by EEG method relative to control; assay type: functional; settings: time 10 day; outline: as §3
Mus musculus [27] = experiment: Anticonvulsant activity against mouse model of LiCa/pilocarpine-induced status epilepticus assessed as MDA level in brain at 20 mg/kg, po for 10 days by calorimetric method relative to control; assay type: functional; settings: time 10 day; outline: as §3
Mus musculus [28] = experiment: Anticonvulsant activity against mouse model of LiCa/pilocarpine-induced status epilepticus assessed as GSH level in brain at 20 mg/kg, po for 10 days by calorimetric method relative to control; assay type: functional; settings: time 10 day; outline: as §3
Mus musculus [29] = experiment: Anticonvulsant activity against mouse model of LiCa/pilocarpine-induced status epilepticus assessed as GABA level in brain at 20 mg/kg, po for 10 days by ELISA relative to control; assay type: functional; settings: time 10 day; outline: as §3
Mus musculus [30] = experiment: Anticonvulsant activity against mouse model of LiCa/pilocarpine-induced status epilepticus assessed as Glutamate level in brain at 20 mg/kg, po for 10 days by ELISA relative to control; assay type: functional; settings: time 10 day; outline: as §3
MCF7 [31] = experiment: Induction of apoptosis in human MCF7 cells assessed as late apoptotic cells at IC50 concentration after 24 hrs by annexin-V-FITC/PI staining based flow cytometric analysis (reference value: 0.47%)
MCF7 [32] = experiment: Induction of apoptosis in human MCF7 cells assessed as early apoptotic cells at IC50 concentration after 24 hrs by annexin-V-FITC/PI staining based flow cytometric analysis (reference value: 0.84%)

T1 sequence (P04626 whole entry): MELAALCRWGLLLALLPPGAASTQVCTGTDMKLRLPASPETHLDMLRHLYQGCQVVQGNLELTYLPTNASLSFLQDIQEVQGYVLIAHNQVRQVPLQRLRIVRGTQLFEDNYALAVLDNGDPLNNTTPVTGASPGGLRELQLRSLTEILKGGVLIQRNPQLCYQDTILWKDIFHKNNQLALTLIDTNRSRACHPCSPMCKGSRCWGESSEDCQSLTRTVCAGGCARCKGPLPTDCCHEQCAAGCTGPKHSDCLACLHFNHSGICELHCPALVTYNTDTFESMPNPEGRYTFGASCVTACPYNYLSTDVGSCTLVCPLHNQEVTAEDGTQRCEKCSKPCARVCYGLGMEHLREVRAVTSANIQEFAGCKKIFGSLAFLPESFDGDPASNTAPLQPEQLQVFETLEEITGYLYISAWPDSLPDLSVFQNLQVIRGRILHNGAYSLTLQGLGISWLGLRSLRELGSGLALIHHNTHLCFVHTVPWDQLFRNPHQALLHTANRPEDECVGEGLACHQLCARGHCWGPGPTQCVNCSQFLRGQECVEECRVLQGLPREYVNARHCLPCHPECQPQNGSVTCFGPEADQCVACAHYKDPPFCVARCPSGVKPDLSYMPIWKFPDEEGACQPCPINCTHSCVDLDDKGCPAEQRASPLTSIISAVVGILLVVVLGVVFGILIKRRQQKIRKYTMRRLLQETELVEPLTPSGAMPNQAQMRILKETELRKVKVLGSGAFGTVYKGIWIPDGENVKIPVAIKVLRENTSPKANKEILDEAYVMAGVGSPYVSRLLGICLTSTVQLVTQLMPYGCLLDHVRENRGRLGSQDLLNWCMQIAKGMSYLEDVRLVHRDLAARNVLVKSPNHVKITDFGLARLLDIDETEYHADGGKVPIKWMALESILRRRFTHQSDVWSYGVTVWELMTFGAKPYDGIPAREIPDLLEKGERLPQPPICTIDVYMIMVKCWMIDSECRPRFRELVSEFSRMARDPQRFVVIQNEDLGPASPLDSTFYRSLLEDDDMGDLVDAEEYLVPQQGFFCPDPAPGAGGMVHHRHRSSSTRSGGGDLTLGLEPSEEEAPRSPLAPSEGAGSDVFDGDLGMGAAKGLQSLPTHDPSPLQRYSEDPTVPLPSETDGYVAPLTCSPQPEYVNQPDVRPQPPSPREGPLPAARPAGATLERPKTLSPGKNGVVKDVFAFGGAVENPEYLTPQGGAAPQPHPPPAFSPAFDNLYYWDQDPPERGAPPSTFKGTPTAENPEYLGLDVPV
Chain of Epidermal growth factor receptor (P00533 25-1210 T790M limits assumed): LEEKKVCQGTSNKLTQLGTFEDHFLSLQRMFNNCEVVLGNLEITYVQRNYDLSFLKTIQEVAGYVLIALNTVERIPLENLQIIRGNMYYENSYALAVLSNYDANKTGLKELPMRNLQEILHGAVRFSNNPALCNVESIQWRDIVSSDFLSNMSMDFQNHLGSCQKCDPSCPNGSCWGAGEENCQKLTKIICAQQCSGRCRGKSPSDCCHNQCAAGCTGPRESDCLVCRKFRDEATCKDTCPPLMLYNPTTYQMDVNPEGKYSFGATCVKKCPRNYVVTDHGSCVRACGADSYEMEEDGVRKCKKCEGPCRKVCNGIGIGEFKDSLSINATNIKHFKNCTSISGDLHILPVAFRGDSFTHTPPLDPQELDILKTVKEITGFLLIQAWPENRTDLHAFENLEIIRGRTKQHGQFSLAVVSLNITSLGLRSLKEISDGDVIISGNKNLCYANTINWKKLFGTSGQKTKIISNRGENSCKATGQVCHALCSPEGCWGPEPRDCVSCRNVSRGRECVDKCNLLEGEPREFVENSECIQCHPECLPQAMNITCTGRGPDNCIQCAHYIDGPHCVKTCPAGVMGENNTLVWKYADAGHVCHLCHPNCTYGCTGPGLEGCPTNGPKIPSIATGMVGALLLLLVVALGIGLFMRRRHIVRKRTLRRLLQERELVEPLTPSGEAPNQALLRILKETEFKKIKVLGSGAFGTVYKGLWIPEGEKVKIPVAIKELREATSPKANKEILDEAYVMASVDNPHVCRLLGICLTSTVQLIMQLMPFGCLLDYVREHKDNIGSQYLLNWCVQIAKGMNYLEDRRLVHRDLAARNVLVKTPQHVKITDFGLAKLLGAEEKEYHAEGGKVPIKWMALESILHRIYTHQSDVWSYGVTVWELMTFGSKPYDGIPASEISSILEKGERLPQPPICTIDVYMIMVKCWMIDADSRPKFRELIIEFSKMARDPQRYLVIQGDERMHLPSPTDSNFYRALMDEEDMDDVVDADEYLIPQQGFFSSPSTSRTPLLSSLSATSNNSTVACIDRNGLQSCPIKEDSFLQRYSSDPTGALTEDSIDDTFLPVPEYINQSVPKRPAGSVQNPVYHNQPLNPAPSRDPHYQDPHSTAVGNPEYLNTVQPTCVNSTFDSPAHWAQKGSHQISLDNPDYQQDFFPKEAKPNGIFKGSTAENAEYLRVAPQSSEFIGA

inhibition [14]: 86.7% | IC50 [15]: 227 nM | IC50 [16]: 866 nM
Compound: COc1ccc(/C=C2/N=C(c3ccc(Cl)cc3)N(C(=O)Cc3nc4c(c(C)nn4-c4ccccc4)c(=O)[nH]3)NC2=O)cc1
IC50 (WI-38): 54.9 nM | Activity (MCF7 [1]): 22.12% | Activity (MCF7 [2]): 25.09% | Activity (MCF7 [3]): 28.34% | Activity (MCF7 [4]): 46.57% | fold change (FC) (MCF7 [5]): 11.97 | fold change (FC) (MCF7 [6]): 5.6 | fold change (FC) (MCF7 [7]): 29.5 | fold change (FC) (MCF7 [8]): 12 | fold change (FC) (MCF7 [9]): 7.9 | fold change (FC) (MCF7 [10]): 22.9 | fold change (FC) (MCF7 [11]): 5.6 | fold change (FC) (MCF7 [12]): 3.4 | Activity (MCF7 [13]): Active | Activity (Mus musculus [17]): -28.59% | Activity (Mus musculus [18]): -20.21% | Activity (Mus musculus [19]): 13.12% | Activity (Mus musculus [20]): 47.56% | Activity (Mus musculus [21]): 67.48% | Activity (Mus musculus [22]): 132.38% | Activity (Mus musculus [23]): 174.78% | Activity (Mus musculus [24]): 258.15% | Activity (Mus musculus [25]): 55.17% | Activity (Mus musculus [26]): 28.04% | Activity (Mus musculus [27]): -50% | Activity (Mus musculus [28]): 179.51% | Activity (Mus musculus [29]): 71.54% | Activity (Mus musculus [30]): -36.07% | Activity (MCF7 [31]): 13.9% | Activity (MCF7 [32]): 4.98%
